From ChEMBL document CHEMBL4732226, “Discovery of a potent G-protein-coupled receptor 119 agonist for the treatment of type 2 diabetes” (Bioorg Med Chem, 2021) come the findings set out here.

In data set [1] the target is T1, Glucose-dependent insulinotropic receptor (Homo sapiens) (UniProt Q8TDV5).
T1 sequence (whole entry): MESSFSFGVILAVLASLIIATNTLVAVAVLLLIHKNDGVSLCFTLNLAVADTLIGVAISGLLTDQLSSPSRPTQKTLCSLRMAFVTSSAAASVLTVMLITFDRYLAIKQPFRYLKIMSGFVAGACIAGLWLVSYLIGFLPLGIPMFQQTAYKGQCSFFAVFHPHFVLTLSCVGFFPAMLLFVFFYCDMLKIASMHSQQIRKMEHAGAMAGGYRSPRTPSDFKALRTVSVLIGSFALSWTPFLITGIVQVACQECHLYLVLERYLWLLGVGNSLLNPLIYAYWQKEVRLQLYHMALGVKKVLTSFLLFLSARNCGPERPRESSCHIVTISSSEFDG
In words: Agonist activity at human GPR119 stably transfected in CHO-K1 cells assessed as increase in cAMP stimulation after 1 hr by enzyme immunoassay relative to AR231453. In kind it is functional, cell-based.

The target of data set [2] is T2, Glucose-dependent insulinotropic receptor (Homo sapiens, UniProt Q8TDV5).
T2 sequence (Q8TDV5 whole entry): T1 sequence (whole entry)
In words: Agonist activity at human GPR119 stably transfected in CHO-K1 cells assessed as increase in cAMP stimulation after 1 hr by enzyme immunoassay. The data set is classed as functional, cell-based.

Another data set deals with Mus musculus. Nature of the data set: Antidiabetic activity in glucose-stimulated […] mouse assessed as reduction in blood glucose level at 50 mg/kg, po pretreated for 30 mins followed by glucose-stimulation and measured up to 120 mins by OGTT method relative to control. The data set is classed as functional. Further details: scale not given: the % may be the effect or the level left. Particulars: 0.5 h. The essentials:
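C57 mice aged 6–8 weeks were grouped by non-fasting glucose and fasted overnight. Single oral dose of 50 mg/kg; 30 min later basal bleed and oral glucose 3 g/kg. Serum glucose taken at 20, 40, 60 and 120 min. Change in glucose AUC calculated.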

Data set [3] in a line: Half life in Sprague-Dawley rat at 25 mg/kg, po up to 24 hrs. The data set is classed as ADME, organism-based. Particulars: in vivo. The gist of the method: (§1)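 Male SD rats fasted overnight, water ad libitum, fed 4 h after dosing. Single oral gavage of 25 mg/kg as a homogeneous suspension in 0.5% Tween 80 in 0.5% Na-CMC. Blood drawn into Na-heparin tubes at 0.25, 0.5, 1, 2, 4, 6, 8 and 24 h; plasma stored at -70°C. Parameters by non-compartmental analysis, with C0 taken as zero and BLQ samples set to zero.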

Data set [4] is described as follows: Cmax in Sprague-Dawley rat at 25 mg/kg, po up to 24 hrs. Particulars: in vivo. The data set is classed as ADME, organism-based. Further details: route oral, dose 25 mg/kg, time <=24. The essentials: as §1
A short description of data set [5]: AUC(0 to t) in Sprague-Dawley rat at 25 mg/kg, po up to 24 hrs. Set-up: route oral, dose 25 mg/kg, time <=24. Particulars: in vivo. In kind it is ADME, organism-based. The gist of the method:
as §1

Data set [6] in a line: Elimination rate constant in Sprague-Dawley rat at 25 mg/kg, po up to 24 hrs. In kind it is ADME, organism-based. Particulars: in vivo. The essentials: as §1
A short description of data set [7]: Tmax in Sprague-Dawley rat at 25 mg/kg, po up to 24 hrs. In kind it is ADME, organism-based. Particulars: in vivo. The essentials:
as §1

A short description of data set [8]: AUC(0 to infinity) in Sprague-Dawley rat at 25 mg/kg, po up to 24 hrs. In kind it is ADME, organism-based. Further details: route oral, dose 25 mg/kg, time <=24. Particulars: in vivo. The gist of the method: as §1

One may read the Emax as the greatest response seen or fitted, relative to the assay's reference. As usually defined, the EC50 is the concentration needed to bring the measured effect to its halfway point. Regarding `COC(=O)N1CCC(Oc2cc(Oc3cccc(/C=C4\SC(=O)NC4=O)c3)ncn2)CC1`, the Emax in data set [1] amounted to 33.7%. Besides, the EC50 in [2] (read-out: EC50) stood at 1870 nM.
Turning to `CCOC(=O)N1CCC(Oc2cc(Oc3cccc(/C=C4\SC(=O)NC4=O)c3)ncn2)CC1`, in data set [1] (filed as agonist), the maximal effect (Emax) was determined as 43.3%. The EC50 in data set [2] (read-out: EC50) came out at 819 nM.
For the molecule `COC(=O)N1CCC(Oc2cc(Oc3ccc(/C=C4\SC(=O)NC4=O)cc3)ncn2)CC1`, the concentration for a half-maximal effect (EC50) entry in data set [2] (cho-k1) is on record as “Not Active”.
Consider `Cc1c(Oc2ccc(/C=C3\SC(=O)NC3=O)cc2)ncnc1OC1CCN(C(=O)OCc2ccccc2)CC1`, for which the Emax in [1] (filed as agonist) came out at 43.3%. Further, in data set [2] (read-out: EC50), the concentration giving a half-maximal response (EC50) is 805 nM.
Taken in the same sequence, the figures for `CC(C)c1noc(C2CCN(c3ncnc(Nc4ccc(S(C)(=O)=O)cc4F)c3[N+](=O)[O-])CC2)n1` were 100% and 6 nM.
Taken in the same sequence, the figures for `COC(=O)N1CCC(Oc2ncnc(Oc3ccc(/C=C4\SC(=O)NC4=O)cc3)c2C)CC1` were 53.3% and 1410 nM.
Taken in the same sequence, the figures for `Cc1c(Oc2cccc(/C=C3\SC(=O)NC3=O)c2)ncnc1OC1CCN(C(=O)OCc2ccccc2)CC1` were 138% and 106 nM.
As for `CCOC(=O)N1CCC(Oc2ncnc(Oc3cccc(/C=C4\SC(=O)NC4=O)c3)c2C)CC1`, in [2] (cho-k1), the half-maximal effective concentration (EC50) result was “Not Active”.
For the molecule `O=C1NC(=O)/C(=C/c2ccc(Oc3cc(OC4CCN(C(=O)OCc5ccccc5)CC4)ncn3)cc2)S1`, in data set [1] (filed as agonist), the Emax was found to be 88.3%. Moreover, the EC50 in data set [2] (read-out: EC50) was found to be 107 nM.
Regarding `COC(=O)N1CCC(Oc2ncnc(Oc3cccc(/C=C4\SC(=O)NC4=O)c3)c2C)CC1`, the half-maximal effective concentration (EC50) entry in [2] (cho-k1) is recorded as “Not Active”.
Regarding `Cc1c(Oc2ccc(/C=C3\SC(=O)NC3=O)cc2)ncnc1OC1CCN(C(=O)OCC(C)C)CC1`, the Emax in [1] (filed as agonist) was found to be 70.2%. The 50% effective concentration (EC50) in data set [2] (read-out: EC50) came out at 75.1 nM. Further, the Activity in the data set on Mus musculus stood at 24%.
In the case of `CC(C)(C)OC(=O)N1CCC(Oc2cc(Oc3cccc(/C=C4\SC(=O)NC4=O)c3)ncn2)CC1`, the maximal effect (Emax) in data set [1] (filed as agonist) was 78.3%. In data set [2] (read-out: EC50), the 50% effective concentration (EC50) stood at 125 nM.
In general, half-life refers to the time needed for the level to fall by half in the phase considered. The Cmax is the peak of the concentration-time curve. One may read the AUC(0-t) as exposure summed from dosing to a finite time, without extrapolation to infinity. One may read the Tmax as the time at which the peak concentration occurs. In general, AUC(0-inf) refers to total exposure, with the tail of the curve extrapolated. As to `Cc1c(Oc2ccc(/C=C3\SC(=O)NC3=O)cc2)ncnc1OC1CCN(C(=O)OC(C)(C)C)CC1`, the Emax in [1] (filed as agonist) was 68.8%. Moreover, in [3], the half-life is 4.37 h. Also, the Cmax in [4] was found to be 835 ng/mL. In data set [5], this molecule returned an AUC(0-t) at 24 h of 8110 ng·h/mL. This molecule had a k el at 24 h in [6] of 4.44e-05 s⁻¹. Also, in [7], the Tmax is 2.25 h. In addition, in the data set on Mus musculus, the Activity is given as 34.6%. In data set [8], this molecule gave an AUC(0-inf) of 8310 ng·h/mL.
For the molecule `Cc1c(Oc2cccc(/C=C3\SC(=O)NC3=O)c2)ncnc1OC1CCN(C(=O)OCC(C)C)CC1`, the concentration giving a half-maximal response (EC50) result in data set [2] (cho-k1) is recorded as “Not Active”.
As to `CC(C)COC(=O)N1CCC(Oc2cc(Oc3cccc(/C=C4\SC(=O)NC4=O)c3)ncn2)CC1`, the maximum response (Emax) in data set [1] (filed as agonist) was found to be 62.4%. The EC50 in [2] (read-out: EC50) came to 720 nM.
In the case of `O=C1NC(=O)/C(=C/c2cccc(Oc3cc(OC4CCN(C(=O)OCc5ccccc5)CC4)ncn3)c2)S1`, in data set [1] (filed as agonist), the maximum response (Emax) came out at 98.3%. Moreover, in data set [2] (read-out: EC50), the EC50 is 153 nM.
Taken in the same sequence, the figures for `CCOC(=O)N1CCC(Oc2ncnc(Oc3ccc(/C=C4\SC(=O)NC4=O)cc3)c2C)CC1` were 141% and 157 nM.
For `CC(C)COC(=O)N1CCC(Oc2cc(Oc3ccc(/C=C4\SC(=O)NC4=O)cc3)ncn2)CC1`, the maximal response (Emax) in data set [1] (filed as agonist) was determined as 51%. In addition, the EC50 in data set [2] (read-out: EC50) is 745 nM.
As for `CCOC(=O)N1CCC(Oc2cc(Oc3ccc(/C=C4\SC(=O)NC4=O)cc3)ncn2)CC1`, in data set [1] (filed as agonist), the Emax was determined as 51.8%. For the same molecule, the half-maximal effective concentration (EC50) in [2] (read-out: EC50) is 790 nM.
As for `CC(C)(C)OC(=O)N1CCC(Oc2cc(Oc3ccc(/C=C4\SC(=O)NC4=O)cc3)ncn2)CC1`, in data set [1] (filed as agonist), the maximal response (Emax) stood at 122%.
